# In publication PMC7357868 (ACS chemical biology, 2019):
# Columns and labels:
# [1] = target: T1, hpol η (Homo sapiens, UniProt Q9Y253); assay: Gel-based primer extension assay; type: biochemical; conditions: 10 μM IAG-10, 2 nM hpol η
# T1 sequence (Q9Y253 1-437): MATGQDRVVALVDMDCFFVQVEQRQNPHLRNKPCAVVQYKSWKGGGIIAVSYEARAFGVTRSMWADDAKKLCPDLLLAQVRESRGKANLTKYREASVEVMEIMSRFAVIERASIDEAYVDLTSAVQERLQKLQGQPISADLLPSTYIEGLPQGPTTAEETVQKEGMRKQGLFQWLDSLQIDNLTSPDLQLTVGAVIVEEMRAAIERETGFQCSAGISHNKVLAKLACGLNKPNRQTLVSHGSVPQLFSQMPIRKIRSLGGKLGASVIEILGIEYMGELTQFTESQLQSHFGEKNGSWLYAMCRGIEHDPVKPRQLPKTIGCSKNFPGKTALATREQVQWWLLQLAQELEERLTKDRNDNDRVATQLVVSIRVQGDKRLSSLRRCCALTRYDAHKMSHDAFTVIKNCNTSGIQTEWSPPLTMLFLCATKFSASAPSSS
# [2] = target: T1, hpol η; assay: TAMRA strand-displacement fluorescence assay of DNA polymerase activity; type: biochemical; conditions: 95% CI in parentheses
# [3] = system: hpol κ-proficient HAP-1 cells; assay: supF mutagenesis assay; type: cell-based, human; conditions: 1 μM IAG-10, 24 h
# Summary of the method: (§1)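 HAP-1 cells at ~80% confluency (IMDM, 10% FBS) lipofected for 24 h with pSP189 supF plasmid (10 μg per 10 cm dish), ±1 μM test compound. Plasmid was unmodified or pretreated with 100 mM MMS (HEPES pH 7.5, RT, 1 h). Recovered plasmid DpnI-digested, electroporated into E. coli MBM7070, plated on ampicillin/IPTG/X-gal. Mutation frequency = white/(blue + white); ≥10 000 colonies per condition; biological triplicate, mean ±SD.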
# [4] = target: T2, pol Dpo1 (Saccharolobus solfataricus, UniProt P26811); assay: TAMRA strand-displacement selectivity assay, B-family pol; type: biochemical, Sulfolobus solfataricus; conditions: 10 μM IAG-10, 25 nM Dpo1
# T2 sequence (P26811 1-882): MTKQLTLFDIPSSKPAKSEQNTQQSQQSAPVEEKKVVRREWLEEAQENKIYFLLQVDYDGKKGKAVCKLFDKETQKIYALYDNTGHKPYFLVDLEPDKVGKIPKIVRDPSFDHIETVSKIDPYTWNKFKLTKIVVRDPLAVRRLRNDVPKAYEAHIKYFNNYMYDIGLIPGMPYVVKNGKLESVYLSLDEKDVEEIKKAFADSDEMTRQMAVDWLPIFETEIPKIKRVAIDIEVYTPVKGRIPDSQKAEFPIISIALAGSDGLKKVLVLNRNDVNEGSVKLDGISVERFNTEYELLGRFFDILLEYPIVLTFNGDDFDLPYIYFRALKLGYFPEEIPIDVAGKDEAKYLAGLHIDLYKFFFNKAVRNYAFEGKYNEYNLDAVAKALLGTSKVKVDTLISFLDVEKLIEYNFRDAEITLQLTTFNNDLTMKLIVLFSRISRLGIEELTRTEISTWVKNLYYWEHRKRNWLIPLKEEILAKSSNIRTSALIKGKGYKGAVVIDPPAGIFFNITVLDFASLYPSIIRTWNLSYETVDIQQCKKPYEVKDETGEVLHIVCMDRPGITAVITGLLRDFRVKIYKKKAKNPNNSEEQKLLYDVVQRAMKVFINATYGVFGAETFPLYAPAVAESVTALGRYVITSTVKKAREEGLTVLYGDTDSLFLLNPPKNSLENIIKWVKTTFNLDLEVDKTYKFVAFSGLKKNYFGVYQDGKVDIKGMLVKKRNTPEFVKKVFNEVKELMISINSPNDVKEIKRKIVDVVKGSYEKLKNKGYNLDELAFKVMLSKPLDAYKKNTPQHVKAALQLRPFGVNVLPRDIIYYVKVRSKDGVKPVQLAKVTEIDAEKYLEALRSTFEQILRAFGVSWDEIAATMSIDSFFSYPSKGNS
# [5] = target: hpol β (Homo sapiens, UniProt P06746); assay: TAMRA strand-displacement selectivity assay, X-family pol; type: biochemical; conditions: 10 μM IAG-10, 1 nM hpol β
# [6] = target: T3, hRev1 (Homo sapiens, UniProt Q9UBZ9); assay: Gel-based primer extension assay; type: biochemical; conditions: 10 μM IAG-10, 10 nM hRev1
# T3 sequence (Q9UBZ9 330-833): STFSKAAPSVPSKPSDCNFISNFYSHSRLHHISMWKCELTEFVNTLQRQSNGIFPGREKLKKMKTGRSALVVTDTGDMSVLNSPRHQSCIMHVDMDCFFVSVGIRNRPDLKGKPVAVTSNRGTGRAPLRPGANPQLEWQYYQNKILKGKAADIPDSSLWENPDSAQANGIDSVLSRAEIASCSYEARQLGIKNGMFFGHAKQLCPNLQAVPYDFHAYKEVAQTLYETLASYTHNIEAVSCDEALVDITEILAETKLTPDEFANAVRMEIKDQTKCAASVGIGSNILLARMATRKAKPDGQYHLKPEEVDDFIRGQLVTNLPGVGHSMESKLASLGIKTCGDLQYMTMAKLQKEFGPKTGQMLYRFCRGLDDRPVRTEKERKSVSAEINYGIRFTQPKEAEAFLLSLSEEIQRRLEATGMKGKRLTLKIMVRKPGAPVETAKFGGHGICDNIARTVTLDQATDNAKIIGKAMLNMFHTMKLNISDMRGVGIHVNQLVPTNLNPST
# [7] = system: hpol κ-deficient HAP-1 cells; assay: supF mutagenesis assay; type: cell-based, human; conditions: 1 μM IAG-10, 24 h
# Summary of the method: as §1
# [8] = system: hpol κ-proficient HAP-1 cells; assay: Clonogenic survival assay; type: cell-based, human
# [9] = target: DNA pol I from Mycobacterium tuberculosis (Tb pol I) (Mycobacterium tuberculosis, UniProt P9WNU5); assay: TAMRA strand-displacement selectivity assay, A-family pol; type: biochemical; conditions: 10 μM IAG-10, 10 nM Tb pol I
# Sequence of DNA pol I from Mycobacterium tuberculosis (Tb pol I) (P9WNU5 whole entry): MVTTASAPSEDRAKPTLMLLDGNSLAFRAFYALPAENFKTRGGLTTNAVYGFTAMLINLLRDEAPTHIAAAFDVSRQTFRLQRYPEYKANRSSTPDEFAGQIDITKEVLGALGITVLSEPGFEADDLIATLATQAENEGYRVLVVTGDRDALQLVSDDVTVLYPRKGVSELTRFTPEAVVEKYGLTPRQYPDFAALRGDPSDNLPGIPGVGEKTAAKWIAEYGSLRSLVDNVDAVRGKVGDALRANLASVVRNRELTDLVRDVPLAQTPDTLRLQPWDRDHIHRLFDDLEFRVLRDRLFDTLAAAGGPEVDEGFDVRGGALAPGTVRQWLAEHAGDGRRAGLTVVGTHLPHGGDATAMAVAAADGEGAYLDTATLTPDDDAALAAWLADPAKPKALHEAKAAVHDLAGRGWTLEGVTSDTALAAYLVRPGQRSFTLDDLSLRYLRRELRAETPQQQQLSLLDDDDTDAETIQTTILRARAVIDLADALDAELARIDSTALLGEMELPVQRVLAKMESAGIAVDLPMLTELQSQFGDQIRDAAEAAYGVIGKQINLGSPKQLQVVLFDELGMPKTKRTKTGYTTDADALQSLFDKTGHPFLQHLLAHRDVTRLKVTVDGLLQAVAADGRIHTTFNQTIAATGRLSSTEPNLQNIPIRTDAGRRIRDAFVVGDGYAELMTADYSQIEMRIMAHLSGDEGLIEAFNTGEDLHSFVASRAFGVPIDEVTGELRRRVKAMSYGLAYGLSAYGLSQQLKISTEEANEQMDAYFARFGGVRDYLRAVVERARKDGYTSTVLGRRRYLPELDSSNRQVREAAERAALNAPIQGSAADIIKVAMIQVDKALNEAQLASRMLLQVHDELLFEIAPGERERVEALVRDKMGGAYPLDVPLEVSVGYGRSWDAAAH
# [10] = target: T1, hpol η; assay: Steady-state kinetic analysis of nucleotide insertion; type: biochemical; conditions: increasing IAG-10 concentration
compound,measurement,setting,value
"Cl.[H]/N=C(\N)NN=Cc1cn(C(=O)c2cccc3ccccc23)c2ccc(Cl)cc12 [IAG-10, (E)-2-((1-(1-naphthoyl)-5-chloro-1H-indol-3-yl)-methylene)hydrazine-1-carboximidamide hydrochloride]",polymerase activity in presence of compound,[1],only hpol κ was inhibited
same,IC50,"[2]; IC50, 0.2 nM hpol η, 2 nM DNA",22.5 µM
same,IC50,"[2]; IC50, 1 nM hpol η, 50 nM DNA",14.3 µM
same,"mutation frequency, MMS-damaged DNA over undamaged control plasmid",[3],approximately twofold
same,"mutation frequency, undamaged pSP189 plasmid",[3],did not change the mutation frequency
same,polymerase activity in presence of compound,[4],only hpol κ activity was inhibited
same,polymerase activity in presence of compound,[5],only hpol κ activity was inhibited
same,polymerase activity in presence of compound,[6],only hpol κ was inhibited
same,"mutation frequency, control or MMS-damaged DNA",[7],did not alter the mutation frequency
same,colony formation,[8]; 0.5 μM IAG-10 alone,does not impair colony formation
same,colonies formed relative to untreated cells,"[8]; 250 μM TMZ + 0.5 μM IAG-10 cotreatment, 1 h, 10 days culture",~ 40%
same,polymerase activity in presence of compound,[9],only hpol κ activity was inhibited
same,effect on Michaelis constant,[10],linear increase
same,effect on kcat,[10],no measurable change
